The source made the active and inactive calls. No cut-off for these calls is given here.
Legend:
WM 266-4 [1] = assay: Induction of apoptosis in human WM266.4 cells assessed as early apoptotic cells at 4 uM after 24 hrs by Annexin V-FITC/propidium iodide based flow cytometric analysis (reference value: 1.60 %); format: functional
Method in brief: (§1)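 Apoptosis in WM266-4 (BRAF V600E) cells after 24 h at 0, 2, 4 or 8 µM, by Annexin V-FITC/PI dual staining and flow cytometry. Percentages of apoptotic cells were calculated. Three independent experiments.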

[2] = Induction of apoptosis in human WM1361 cells assessed as viable cells at 20 uM after 24 hrs by Annexin V-FITC/propidium iodide based flow cytometric analysis (reference value: 95.2 %); format: functional; conditions: WM1361, 24 h, read-out: Activity
[3] = Cell cycle arrest in human WM266.4 cells assessed as accumulation at G2/M phase at 4 uM after 24 hrs by propidium iodide staining based FACS analysis (reference value: 5.79 to 14.39%); format: functional; conditions: WM 266-4
Method in brief: (§2)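 WM266-4 (BRAF V600E melanoma) cells exposed to 0, 2, 4 or 8 µM for 24 h. Cell-cycle distribution by flow cytometry, with G1, S and G2/M fractions gated. Three independent experiments.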

[4] = Cell cycle arrest in human WM266.4 cells assessed as accumulation at G0/G1 phase at 8 uM after 36 hrs by propidium iodide staining based FACS analysis (reference value: 64.70 %); conditions: WM 266-4
[5] = Induction of apoptosis in human WM1361 cells assessed as early apoptotic cells at 40 uM after 24 hrs by Annexin V-FITC/propidium iodide based flow cytometric analysis (reference value: 1.02 %); format: functional
WM 266-4 [6] = assay: Induction of apoptosis in human WM266.4 cells assessed as DNA fragmentation up to 8 uM after 24 hrs by agarose gel electrophoresis; format: functional, cell-based
Method in brief: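 DNA ladder assay: WM266-4 cells cultured at 37 °C for 24 h with 0, 2, 4 or 8 µM. DNA isolated and run on 2.0% agarose gel beside 2000 bp and 15000 bp markers. Untreated cells served as control.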

[7] = Cell cycle arrest in human WM266.4 cells assessed as accumulation at G0/G1 phase at 8 uM after 12 hrs by propidium iodide staining based FACS analysis (reference value: 64.70 %); conditions: WM 266-4
WM 266-4 [8] = assay: Induction of apoptosis in human WM266.4 cells assessed as necrotic cells at 8 uM after 24 hrs by Annexin V-FITC/propidium iodide based flow cytometric analysis (reference value: 0.435 %); format: functional; method in brief: as §1
[9] = Cell cycle arrest in human WM266.4 cells assessed as accumulation at G0/G1 phase at 8 uM after 24 hrs by propidium iodide staining based FACS analysis (reference value: 56.58 %); format: functional; conditions: WM 266-4; method in brief: as §2
[10] = Induction of apoptosis in human WM1361 cells assessed as late apoptotic cells at 40 uM after 24 hrs by Annexin V-FITC/propidium iodide based flow cytometric analysis (reference value: 2.96 %); format: functional
[11] = Cell cycle arrest in human WM266.4 cells assessed as accumulation at G2/M phase at 2 uM after 24 hrs by propidium iodide staining based FACS analysis (reference value: 14.39 %); format: functional; conditions: WM 266-4; method in brief: as §2
WM 266-4 [12] = assay: Induction of apoptosis in human WM266.4 cells assessed as early apoptotic cells at 8 uM after 24 hrs by Annexin V-FITC/propidium iodide based flow cytometric analysis (reference value: 1.60 %); format: functional; method in brief: as §1
[13] = Cell cycle arrest in human WM266.4 cells assessed as accumulation at G2/M phase at 8 uM after 12 hrs by propidium iodide staining based FACS analysis (reference value: 5.79 %); conditions: WM 266-4
WM 266-4 [14] = assay: Induction of apoptosis in human WM266.4 cells assessed as viable cells at 2 uM after 24 hrs by Annexin V-FITC/propidium iodide based flow cytometric analysis (reference value: 92.9 %); format: functional; conditions: WM 266-4, 24 h, read-out: Activity; method in brief: as §1
[15] = target: Serine/threonine-protein kinase B-raf (Homo sapiens, UniProt P15056, V600E); assay: Inhibition of human recombinant GST-tagged BRAF catalytic domain (416 to 766 residues) V600E mutant expressed in baculovirus expression system preincubated for 1 hr followed by human full length recombinant N-terminal His-tagged MEK1 substrate addition measured after 25 mins by gel electrophoresis method
WM 266-4 [16] = assay: Induction of apoptosis in human WM266.4 cells assessed as increase in apoptotic cells after 24 hrs by Annexin V-FITC/propidium iodide based flow cytometric analysis; format: functional, cell-based; method in brief: as §1
[17] = Induction of apoptosis in human WM1361 cells assessed as early apoptotic cells at 60 uM after 24 hrs by Annexin V-FITC/propidium iodide based flow cytometric analysis (reference value: 1.02 %); format: functional
[18] = Induction of apoptosis in human WM1361 cells assessed as necrotic cells at 60 uM after 24 hrs by Annexin V-FITC/propidium iodide based flow cytometric analysis (reference value: 0.860 %); format: functional
[19] = Cell cycle arrest in human WM266.4 cells assessed as accumulation at G2/M phase at 4 uM after 36 hrs by propidium iodide staining based FACS analysis (reference value: 5.79 %); format: functional; conditions: WM 266-4
WM 266-4 [20] = assay: Induction of apoptosis in human WM266.4 cells assessed as late apoptotic cells at 2 uM after 24 hrs by Annexin V-FITC/propidium iodide based flow cytometric analysis (reference value: 5.04 %); format: functional; method in brief: as §1
[21] = Cell cycle arrest in human WM266.4 cells assessed as accumulation at S phase at 8 uM after 36 hrs by propidium iodide staining based FACS analysis (reference value: 29.51 %); conditions: WM 266-4
[22] = Induction of apoptosis in human WM1361 cells assessed as viable cells at 40 uM after 24 hrs by Annexin V-FITC/propidium iodide based flow cytometric analysis (reference value: 95.2 %); format: functional; conditions: WM1361, 24 h, read-out: Activity
[23] = Cell cycle arrest in human WM266.4 cells assessed as accumulation at S phase at 2 uM after 24 hrs by propidium iodide staining based FACS analysis (reference value: 29.03 %); format: functional; conditions: WM 266-4; method in brief: as §2
[24] = Cytotoxicity against human 293T cells assessed as cell growth inhibition after 24 hrs by MTT assay; format: toxicity, cell-based, HEK-293T
[25] = Cell cycle arrest in human WM266.4 cells assessed as accumulation at S phase at 8 uM after 12 hrs by propidium iodide staining based FACS analysis (reference value: 29.51 %); conditions: WM 266-4
WM 266-4 [26] = assay: Induction of apoptosis in human WM266.4 cells assessed as viable cells at 8 uM after 24 hrs by Annexin V-FITC/propidium iodide based flow cytometric analysis (reference value: 92.9 %); format: functional; conditions: WM 266-4, 24 h, read-out: Activity; method in brief: as §1
WM 266-4 [27] = assay: Induction of apoptosis in human WM266.4 cells assessed as viable cells at 4 uM after 24 hrs by Annexin V-FITC/propidium iodide based flow cytometric analysis (reference value: 92.9 %); format: functional; conditions: WM 266-4, 24 h, read-out: Activity; method in brief: as §1
[28] = Induction of apoptosis in human WM1361 cells assessed as late apoptotic cells at 60 uM after 24 hrs by Annexin V-FITC/propidium iodide based flow cytometric analysis (reference value: 2.96 %); format: functional
[29] = Cell cycle arrest in human WM266.4 cells assessed as accumulation at S phase at 8 uM after 24 hrs by propidium iodide staining based FACS analysis (reference value: 29.03 %); format: functional; conditions: WM 266-4; method in brief: as §2

Chain of Serine/threonine-protein kinase B-raf (P15056 2-766 V600E limits assumed): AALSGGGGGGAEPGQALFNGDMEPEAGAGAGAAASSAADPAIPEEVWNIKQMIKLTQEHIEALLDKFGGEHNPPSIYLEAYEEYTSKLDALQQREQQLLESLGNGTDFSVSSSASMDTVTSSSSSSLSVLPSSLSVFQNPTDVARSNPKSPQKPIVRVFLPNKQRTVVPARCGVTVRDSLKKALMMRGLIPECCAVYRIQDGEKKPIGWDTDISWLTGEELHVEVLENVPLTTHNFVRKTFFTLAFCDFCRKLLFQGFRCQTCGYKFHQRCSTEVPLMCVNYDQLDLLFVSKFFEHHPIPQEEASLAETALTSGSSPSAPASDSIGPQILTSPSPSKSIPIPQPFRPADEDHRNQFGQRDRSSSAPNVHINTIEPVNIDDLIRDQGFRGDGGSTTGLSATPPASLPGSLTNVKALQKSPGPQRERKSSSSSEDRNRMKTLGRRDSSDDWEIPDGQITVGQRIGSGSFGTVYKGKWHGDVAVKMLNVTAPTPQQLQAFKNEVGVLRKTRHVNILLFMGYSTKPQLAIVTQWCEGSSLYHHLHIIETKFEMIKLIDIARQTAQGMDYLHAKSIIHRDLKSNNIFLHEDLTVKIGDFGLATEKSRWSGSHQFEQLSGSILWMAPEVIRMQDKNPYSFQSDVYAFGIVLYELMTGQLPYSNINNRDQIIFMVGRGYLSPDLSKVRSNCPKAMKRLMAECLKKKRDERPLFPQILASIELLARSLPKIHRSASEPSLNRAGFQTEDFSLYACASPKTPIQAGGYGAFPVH

O=c1oc2ccccc2c(N2CCN(C(c3ccccc3)c3ccccc3)CC2)c1CO
Activity (WM 266-4 [1]): 24.4% | viability at 20 µM [2]: 94.1% | Activity [3]: 7.56% | Activity [4]: 89.3% | Activity [5]: 0.856% | Activity (WM 266-4 [6]): Active | Activity [7]: 66.2% | Activity (WM 266-4 [8]): 3.07% | Activity [9]: 82.4% | Activity [10]: 5.11% | Activity [11]: 12.6% | Activity (WM 266-4 [12]): 27.1% | Activity [13]: 12.2% | viability at 2 µM (WM 266-4 [14]): 67% | IC50 [15]: 370 nM | Activity (WM 266-4 [16]): Dose-dependent effect | Activity [17]: 1.61% | Activity [18]: 1.31% | Activity [19]: 2.41% | Activity (WM 266-4 [20]): 14.5% | Activity [21]: 8.26% | viability at 40 µM [22]: 92.9% | Activity [23]: 21.6% | CC50 at 24 h [24]: > 50000 nM | Activity [25]: 21.6% | viability at 8 µM (WM 266-4 [26]): 37.1% | viability at 4 µM (WM 266-4 [27]): 52.5% | Activity [28]: 5.29% | Activity [29]: 6.48%

Source: ChEMBL document CHEMBL3853342, “Design, synthesis and biological evaluation of novel benzo-α-pyrone containing piperazine derivatives as potential BRAFV600E inhibitors” (Bioorg Med Chem Lett, 2016)
